Source: ChEMBL document CHEMBL1148393, “SAR studies of dihydro-beta-agarofuran sesquiterpenes as inhibitors of the multidrug-resistance phenotype in a Leishmania tropica line overexpressing a P-glycoprotein-like transporter” (J Med Chem, 2004)

What was measured:
[1] = test system: Leishmania tropica; assay: Percentage of growth inhibition of wild type Leishmania tropica Lines at 7 uM.; type: functional
Procedure, shortened: (§1)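 Intrinsic toxicity on the wild-type L. tropica LRC clone, with no DNM present. Log-phase promastigotes were plated at 3 × 10⁵ cells/well in RPMI 1640-modified medium with 20% FBS, with sesquiterpene diluted from DMSO stocks, for 72 h at 28 °C. MTT was added for 4 h, then 20% SDS, and A540 read. Percent growth inhibition is taken against untreated control absorbance.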

[2] = test system: Leishmania tropica; assay: Percentage of growth inhibition of multidrug resistance Leishmania tropica Lines at 15 uM; type: functional
Procedure, shortened: (§2)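 Log-phase MDR promastigotes were plated at 3 × 10⁵ cells/well in RPMI 1640-modified medium with 20% FBS and 150 µM DNM. Sesquiterpenes (DMSO stocks diluted in medium) were added and cells kept 72 h at 28 °C. MTT was added for 4 h, formazan dissolved in 20% SDS and A540 read. Growth inhibition is relative to DNM-treated controls without modulator.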

[3] = test system: Leishmania tropica; assay: Percent growth inhibition of wild type Leishmania tropica at 1 uM; type: functional; procedure, shortened: as §1
[4] = test system: Leishmania tropica; assay: (§3) Percentage of growth inhibition of wild type Leishmania tropica lines at 15 uM; type: functional; procedure, shortened: as §1
[5] = test system: Leishmania tropica; assay: Percentage of growth inhibition of wild type Leishmania tropica Lines at 3 uM.; type: functional; procedure, shortened: as §1
[6] = test system: Leishmania tropica; assay: Percentage of growth inhibition of multidrug resistance Leishmania tropica Lines at 7 uM.; type: functional; procedure, shortened: as §2
[7] = test system: Leishmania tropica; assay: Percentage of growth inhibition of multidrug resistance Leishmania tropica Lines at 3 uM; type: functional; procedure, shortened: as §2
[8] = test system: Leishmania tropica; assay: Percentage of growth inhibition of multidrug resistance Leishmania tropica Lines at 1 uM.; type: functional; procedure, shortened: as §2
[9] = test system: Leishmania tropica; assay: as §3; type: functional; remark: listed apart in the source
Procedure, shortened: (§4)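 WT L. tropica LRC-strain promastigotes (log phase, RPMI 1640-modified medium + 20% heat-inactivated FBS, 28 °C) seeded at 3 × 10⁵ cells/well and exposed without DNM to sesquiterpenes diluted from DMSO stocks. After 72 h at 28 °C, MTT (5 mg/mL in PBS) was added for 4 h, formazan dissolved in 20% SDS, A540 read. Growth inhibition (%) calculated relative to untreated control absorbance.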

[10] = test system: Leishmania tropica; assay: Percentage of growth inhibition of wild type Leishmania tropica Lines at 7 uM; type: functional; procedure, shortened: as §4
[11] = test system: Leishmania tropica; assay: Concentration required to inhibit the growth of multidrug resistance Leishmania tropica Line in the presence of DNM at 7 uM; type: functional, organism-based
[12] = test system: Leishmania tropica; assay: Ratio of IC50 of the multidrug resistance Leishmania tropica Line to that of IC50 of the wild type line at 7 uM; type: functional
Procedure, shortened: (§5)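 Resistance index is the DNM IC50 in the MDR L. tropica line divided by the DNM IC50 in the wild-type line. MDR IC50s were obtained with sesquiterpene at 7 or 15 µM. Growth was read by 72 h MTT assay at 28 °C. Data are from three independent experiments.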

[13] = test system: Leishmania tropica; assay: Ratio of IC50 of the multidrug resistance Leishmania tropica Line to that of IC50 of the wild type line at 15 uM; type: functional; procedure, shortened: as §5
[14] = test system: Leishmania tropica; assay: Concentration required to inhibit the growth of multidrug resistance Leishmania tropica Line in the presence of DNM at 15 uM; type: functional, organism-based
[15] = test system: Leishmania tropica; assay: Percentage of growth inhibition of multidrug resistance Leishmania tropica Lines at 1 uM; type: functional; procedure, shortened: as §2
[16] = test system: Leishmania tropica; assay: Percentage of growth inhibition of multidrug resistance Leishmania tropica Lines at 3 uM.; type: functional; procedure, shortened: as §2
[17] = test system: Leishmania tropica; assay: Percentage of growth inhibition of multidrug resistance Leishmania tropica Lines at 7 uM; Value ranges from 0 to 6%; type: functional; procedure, shortened: as §2
[18] = test system: Leishmania tropica; assay: Percentage of growth inhibition of wild type Leishmania tropica Lines at 3 uM; type: functional; procedure, shortened: as §4

| SMILES | inhibition at 7 µM [1] [%] | inhibition at 15 µM [2] [%] | inhibition at 1 µM [3] [%] | inhibition at 15 µM [4] [%] | inhibition at 3 µM [5] [%] | inhibition at 7 µM [6] [%] | inhibition at 3 µM [7] [%] | inhibition at 1 µM [8] [%] | inhibition at 15 µM [9] [%] | inhibition at 7 µM [10] [%] | IC50 [11] [µM] | RI [12] | RI [13] | IC50 [14] [µM] | inhibition at 1 µM [15] [%] | inhibition at 3 µM [16] [%] | inhibition at 7 µM [17] [%] | inhibition at 3 µM [18] [%] |
| --- | --- | --- | --- | --- | --- | --- | --- | --- | --- | --- | --- | --- | --- | --- | --- | --- | --- | --- |
| CCCCCCCCCCCC(=O)O[C@@H]1C2C[C@H](OC(=O)c3ccco3)[C@]3(C)[C@@H](OC(C)=O)[C@@H](OC(C)=O)C[C@](C)(O)C13OC2(C)C (some centres not stated) | < 6 | 80.5 | < 6 | < 6 | < 6 | 29.2 | 8.8 | < 6 | – | – | – | – | – | – | – | – | – | – |
| CC(=O)O[C@H]1[C@@H](OC(=O)c2ccccc2)C[C@](C)(O)C23OC(C)(C)C(C[C@H](OC(=O)c4ccco4)[C@]12C)[C@H]3O (some centres not stated) | < 6 | 81.9 | < 6 | – | < 6 | 41.1 | 11.1 | < 6 | 8 | – | – | – | – | – | – | – | – | – |
| CC(=O)O[C@H]1C[C@](C)(O)C23OC(C)(C)C(C[C@H](OC(=O)c4ccco4)[C@]2(C)[C@H]1OC(C)=O)[C@H]3OC(=O)c1ccco1 (some centres not stated) | – | 94.4 | < 6 | – | < 6 | 90.9 | 83.5 | – | 15.2 | 9.7 | 30 | 7.8 | 2.3 | 9 | 24.5 | – | – | – |
| CC(=O)O[C@H]1C[C@](C)(O)C23OC(C)(C)C(C[C@H](OC(=O)c4ccco4)[C@]2(C)[C@H]1OC(C)=O)[C@H]3OC(=O)C(F)(F)F (some centres not stated) | < 6 | 7.1 | < 6 | < 6 | < 6 | – | – | < 6 | – | – | – | – | – | – | – | 6 | 6 | – |
| CC(=O)O[C@H]1[C@@H](OC(=O)c2ccccc2)C[C@](C)(O)C23OC(C)(C)C(C[C@H](OC(=O)c4ccco4)[C@]12C)[C@H]3OC(=O)c1ccco1 (some centres not stated) | – | 92.7 | < 6 | – | – | 93.7 | 74.8 | – | 35.3 | 21.4 | – | – | – | – | 11.7 | – | – | 16.5 |
| CC(=O)O[C@H]1[C@@H](OC(=O)c2ccco2)C[C@](C)(O)C23OC(C)(C)C(C[C@H](OC(=O)c4ccco4)[C@]12C)[C@H]3O (some centres not stated) | < 6 | 44.5 | < 6 | < 6 | < 6 | 28.5 | – | < 6 | – | – | – | – | – | – | – | < 6 | – | – |
| COc1ccc(C(=O)O[C@@H]2C3C[C@H](OC(=O)c4ccco4)[C@]4(C)[C@@H](OC(C)=O)[C@@H](OC(C)=O)C[C@](C)(O)C24OC3(C)C)cc1 (some centres not stated) | < 6 | 98.4 | < 6 | – | < 6 | 85 | 35.4 | – | 17.2 | – | – | – | – | – | 11.9 | – | – | – |
| CCCCCCCCCCCC(=O)O[C@@H]1C2C[C@H](OC(=O)c3ccco3)[C@]3(C)[C@@H](OC(C)=O)[C@@H](OC(=O)c4ccccc4)C[C@](C)(O)C13OC2(C)C (some centres not stated) | < 6 | 9.2 | < 6 | < 6 | < 6 | – | – | < 6 | – | – | – | – | – | – | – | 6 | 6 | – |
| CC(=O)O[C@H]1[C@@H](OC(=O)c2ccccc2)C[C@](C)(O)C23OC(C)(C)C(C[C@H](OC(=O)c4ccco4)[C@]12C)[C@H]3OC(=O)C(C)(C)C (some centres not stated) | < 6 | 77.6 | < 6 | < 6 | < 6 | 25.9 | – | < 6 | – | – | – | – | – | – | – | 11.2 | – | – |
| CC(=O)O[C@H]1[C@@H](OC(=O)c2ccccc2)C[C@](C)(O)C23OC(C)(C)C(C[C@H](OC(=O)c4ccco4)[C@]12C)[C@H]3OC(=O)C(F)(F)F (some centres not stated) | < 6 | 36.9 | < 6 | < 6 | < 6 | 9.7 | – | < 6 | – | – | – | – | – | – | – | < 6 | – | – |
| CC(=O)O[C@@H]1C2C[C@H](OC(=O)c3ccco3)[C@]3(C)[C@@H](OC(C)=O)[C@@H](OC(=O)c4ccccc4)C[C@](C)(O)C13OC2(C)C (some centres not stated) | < 6 | 45 | < 6 | < 6 | < 6 | 14.3 | – | < 6 | – | – | – | – | – | – | – | 6 | – | – |
| CC(=O)O[C@H]1C[C@](C)(O)C23OC(C)(C)C(C[C@H](OC(=O)c4ccco4)[C@]2(C)[C@H]1OC(C)=O)[C@H]3OC(=O)C(C)(C)C (some centres not stated) | < 6 | 96.7 | < 6 | < 6 | < 6 | 82.5 | 44.5 | – | – | – | – | – | – | – | 18.1 | – | – | – |
| CC(=O)O[C@H]1[C@@H](OC(=O)c2ccco2)C[C@](C)(O)C23OC(C)(C)C(C[C@H](OC(=O)c4ccco4)[C@]12C)[C@H]3OC(=O)c1ccco1 (some centres not stated) | – | 93.5 | < 6 | – | – | 86.2 | 52.9 | – | 23.4 | 18.1 | – | – | – | – | 10 | – | – | 13.8 |
| CC(=O)O[C@H]1C[C@](C)(O)C23OC(C)(C)C(C[C@H](OC(=O)c4ccco4)[C@]2(C)[C@H]1OC(C)=O)[C@H]3O (some centres not stated) | < 6 | 10.9 | < 6 | < 6 | < 6 | – | – | < 6 | – | – | – | – | – | – | – | < 6 | 6 | – |
| CC(=O)OC[C@]12[C@@H](OC(=O)c3ccccc3)CC3[C@@H](OC(=O)c4ccccc4)C1(OC3(C)C)[C@@](C)(O)C[C@H](OC(C)=O)[C@@H]2OC(C)=O (some centres not stated) | – | 90.9 | < 6 | – | – | 89.9 | 77.5 | – | 15.2 | 11 | 39 | 10.2 | 5.2 | 20 | 18 | – | – | 6.9 |
| CC(=O)O[C@H]1C[C@](C)(O)C23OC(C)(C)C(C[C@H](OC(=O)c4ccco4)[C@]2(C)[C@H]1OC(C)=O)[C@H]3OC(=O)c1ccc([N+](=O)[O-])cc1 (some centres not stated) | < 6 | 59.5 | < 6 | < 6 | < 6 | 15.5 | – | < 6 | – | – | – | – | – | – | – | 6 | – | – |
| CC(=O)O[C@H]1C[C@](C)(O)C23OC(C)(C)C(C[C@H](OC(=O)c4ccco4)[C@]2(C)[C@H]1OC(C)=O)[C@H]3OC(C)=O (some centres not stated) | < 6 | 50.6 | < 6 | < 6 | < 6 | 17.1 | – | < 6 | – | – | – | – | – | – | – | < 6 | – | – |
| CC(=O)O[C@H]1[C@@H](O)C[C@](C)(O)C23OC(C)(C)C(C[C@H](OC(=O)c4ccco4)[C@]12C)[C@H]3OC(=O)c1ccco1 (some centres not stated) | < 6 | 28.7 | < 6 | < 6 | < 6 | 9.1 | – | < 6 | – | – | – | – | – | – | – | 6 | – | – |
| CC(=O)O[C@H]1CC[C@](C)(O)C23OC(C)(C)C(C[C@H](OC(=O)c4ccco4)[C@]12C)[C@H]3OC(=O)c1ccco1 (some centres not stated) | – | 89.9 | < 6 | – | – | 89 | 66.9 | – | 24.6 | 16.4 | – | – | – | – | 20.3 | – | – | 14.8 |
| CC(=O)OC[C@]12[C@@H](OC(=O)c3ccco3)CC3[C@@H](OC(=O)c4ccco4)C1(OC3(C)C)[C@@](C)(O)C[C@H](OC(C)=O)[C@@H]2OC(C)=O (some centres not stated) | < 6 | 94.3 | < 6 | – | < 6 | 89.5 | 79.6 | – | 7.2 | – | 33.3 | 8.7 | 2.9 | 11 | 25.7 | – | – | – |
